Measurements published in ChEMBL document CHEMBL6134796, “Development and Evaluation of Indole-Based Phospholipase D Inhibitors for Lung Cancer Immunotherapy” (J Med Chem, 2025).
Calls of active or inactive are those of the source. No cut-off for these calls is given here.

Legend:
[1] = test system: Lewis lung carcinoma cell line; experiment: Antitumor activity against mouse Lewis lung carcinoma cell line allografted in male C57BL/6 mouse model assessed as reduction in […] expression at 10 mg/kg, po measured every other day for 3 weeks by IHC analysis
[2] = target: T1, Phospholipase D1 (Mus musculus) (UniProt Q9Z280); experiment: In vivo inhibition of PLD1 in male C57BL/6 mouse allografted with mouse Lewis lung carcinoma cell line assessed as increase in calreticulin expression at 10 mg/kg, po by immunofluorescence analysis; type: functional, organism-based
T1 sequence (whole entry): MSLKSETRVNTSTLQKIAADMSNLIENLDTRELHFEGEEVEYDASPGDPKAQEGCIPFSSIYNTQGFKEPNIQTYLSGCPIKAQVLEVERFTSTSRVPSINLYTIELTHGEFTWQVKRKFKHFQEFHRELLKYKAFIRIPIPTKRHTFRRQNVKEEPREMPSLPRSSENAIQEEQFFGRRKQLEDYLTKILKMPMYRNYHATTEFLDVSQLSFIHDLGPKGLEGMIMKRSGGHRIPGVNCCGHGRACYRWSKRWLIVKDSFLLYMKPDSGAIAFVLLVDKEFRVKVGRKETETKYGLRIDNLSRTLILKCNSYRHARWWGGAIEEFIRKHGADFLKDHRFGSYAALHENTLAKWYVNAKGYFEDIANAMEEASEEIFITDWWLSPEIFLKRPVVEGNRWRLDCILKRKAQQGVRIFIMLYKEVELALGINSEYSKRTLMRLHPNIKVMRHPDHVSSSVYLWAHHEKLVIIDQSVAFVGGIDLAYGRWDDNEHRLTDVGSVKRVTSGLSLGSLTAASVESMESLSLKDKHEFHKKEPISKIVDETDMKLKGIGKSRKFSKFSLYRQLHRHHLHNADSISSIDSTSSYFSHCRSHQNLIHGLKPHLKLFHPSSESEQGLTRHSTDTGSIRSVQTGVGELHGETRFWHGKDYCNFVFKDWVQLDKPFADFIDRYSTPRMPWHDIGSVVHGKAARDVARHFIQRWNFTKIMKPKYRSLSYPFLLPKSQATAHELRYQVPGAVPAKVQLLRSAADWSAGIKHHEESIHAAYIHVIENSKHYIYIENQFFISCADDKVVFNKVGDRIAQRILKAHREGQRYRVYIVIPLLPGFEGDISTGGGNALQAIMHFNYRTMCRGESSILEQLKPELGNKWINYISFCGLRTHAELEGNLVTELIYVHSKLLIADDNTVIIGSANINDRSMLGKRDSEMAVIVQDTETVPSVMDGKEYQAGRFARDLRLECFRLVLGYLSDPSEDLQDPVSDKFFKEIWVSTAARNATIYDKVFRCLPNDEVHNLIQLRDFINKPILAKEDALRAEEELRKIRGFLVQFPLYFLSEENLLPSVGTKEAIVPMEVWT

[3] = target: T1, Phospholipase D1 (Mus musculus); experiment: In vivo inhibition of PLD1 in male C57BL/6 mouse allografted with mouse Lewis lung carcinoma cell line assessed as decrease in CD163+ anti-inflammatory M2 macrophage population at 10 mg/kg, po by immunofluorescence analysis; type: functional, organism-based
Outline: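 Same LLC syngeneic C57BL/6 model, 10 mg/kg PO every other day for 3 weeks. Tumor tissues were stained by immunofluorescence for CD80+ and CD163+ cells, CD8+ T cells, and CD4+/IL-17+ and Treg populations. Nuclei were counterstained with 1 μM Hoechst 33342 and imaged by confocal microscopy.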

[4] = Metabolic stability in human plasma assessed as parent compound remaining at 10 uM measured after 120 mins; type: ADME, cell-free; conditions: read-out: Stability
Outline: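 Citrated human plasma spiked to final 10 μM, incubated at 37 °C for 0, 30 and 120 min; quenched with acetonitrile containing internal standard, vortexed, centrifuged at 4 °C; parent remaining quantified by LC-MS/MS in MRM mode on C18 column, formic acid water/acetonitrile gradient.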

A549 [5] = experiment: Cytotoxicity against human A549 cells assessed as increase in cell death rate by WST-1 assay; type: functional, cell-based; conditions: time 2-48 hrs
A549 [6] = experiment: Inhibition of cell invasion in human A549 cells measured after 24 hrs by crystal violet staining based light microscopic analysis; type: functional
A549 [7] = experiment: Inhibition of cell proliferation in human A549 cells assessed as reduction in Ki-67 expression; type: functional, cell-based
Outline: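 A549 cells immunostained for Ki67 with fluorescent secondary antibody; nuclei counterstained with 1 μM Hoechst 33342; confocal imaging; at least three independent experiments, mean ± SEM.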

[8] = target: T2, Phospholipase D1 (Homo sapiens) (UniProt Q13393); experiment: Inhibition of wild type PLD1 (unknown origin) overexpressed in human A549 cells; type: cell-based
T2 sequence (whole entry): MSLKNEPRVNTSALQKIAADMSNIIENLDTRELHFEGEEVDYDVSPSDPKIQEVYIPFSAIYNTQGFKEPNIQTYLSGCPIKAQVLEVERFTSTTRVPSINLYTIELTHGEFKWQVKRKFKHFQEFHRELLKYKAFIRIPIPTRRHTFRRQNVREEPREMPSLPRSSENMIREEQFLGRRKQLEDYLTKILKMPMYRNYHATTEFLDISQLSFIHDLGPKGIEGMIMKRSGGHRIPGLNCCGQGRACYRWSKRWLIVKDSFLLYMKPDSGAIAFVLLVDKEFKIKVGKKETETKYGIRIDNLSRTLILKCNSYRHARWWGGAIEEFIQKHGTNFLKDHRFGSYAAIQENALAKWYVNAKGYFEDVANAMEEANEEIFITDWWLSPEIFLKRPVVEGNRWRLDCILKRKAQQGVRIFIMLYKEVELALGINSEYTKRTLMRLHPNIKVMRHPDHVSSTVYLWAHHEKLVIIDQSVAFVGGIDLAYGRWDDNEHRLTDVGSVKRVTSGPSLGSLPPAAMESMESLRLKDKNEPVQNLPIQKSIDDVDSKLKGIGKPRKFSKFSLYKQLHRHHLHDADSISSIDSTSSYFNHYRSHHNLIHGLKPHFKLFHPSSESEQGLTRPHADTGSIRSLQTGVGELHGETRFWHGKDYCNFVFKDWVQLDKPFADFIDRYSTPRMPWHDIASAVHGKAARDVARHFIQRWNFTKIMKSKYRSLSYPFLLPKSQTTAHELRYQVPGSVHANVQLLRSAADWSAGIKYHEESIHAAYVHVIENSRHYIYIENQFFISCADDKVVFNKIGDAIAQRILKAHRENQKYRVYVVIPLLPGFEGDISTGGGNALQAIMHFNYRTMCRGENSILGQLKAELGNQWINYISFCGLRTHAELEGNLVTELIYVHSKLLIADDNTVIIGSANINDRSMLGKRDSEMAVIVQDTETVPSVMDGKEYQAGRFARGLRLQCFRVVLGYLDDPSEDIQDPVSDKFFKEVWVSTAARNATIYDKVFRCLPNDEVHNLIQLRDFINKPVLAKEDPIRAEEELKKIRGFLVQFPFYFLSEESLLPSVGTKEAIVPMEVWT
Outline: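 A549 cells transfected with wild-type PLD1, labeled with [3H] myristic acid; PLD activity as [3H] phosphatidylbutanol formed by transphosphatidylation with 1-butanol, expressed as percent of total lipid cpm in PtdBut; alternatively, cells treated 1 h and read by Amplex Red kit (ex 540/em 590 nm); at least three independent experiments.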

remaining at 2 h, 10 µM [4]: 94.6%
SMILES: O=C(CCc1c[nH]c2ccccc12)Nc1cc(C(F)(F)F)cc(C(F)(F)F)c1
Activity [1]: Active
inhibition [2]: Active
inhibition [3]: Active
Activity (A549 [5]): Time-dependent-effect
inhibition (A549 [6]): Active
inhibition (A549 [7]): Active
inhibition [8]: Active
